Assay results from different studies.
Each line is one published result; the experiments were not run side by side.
Target: Serine/threonine-protein kinase Nek11 (NEK11, Homo sapiens, UniProt Q8NG66)
Residues used in one study (Q8NG66 1-645): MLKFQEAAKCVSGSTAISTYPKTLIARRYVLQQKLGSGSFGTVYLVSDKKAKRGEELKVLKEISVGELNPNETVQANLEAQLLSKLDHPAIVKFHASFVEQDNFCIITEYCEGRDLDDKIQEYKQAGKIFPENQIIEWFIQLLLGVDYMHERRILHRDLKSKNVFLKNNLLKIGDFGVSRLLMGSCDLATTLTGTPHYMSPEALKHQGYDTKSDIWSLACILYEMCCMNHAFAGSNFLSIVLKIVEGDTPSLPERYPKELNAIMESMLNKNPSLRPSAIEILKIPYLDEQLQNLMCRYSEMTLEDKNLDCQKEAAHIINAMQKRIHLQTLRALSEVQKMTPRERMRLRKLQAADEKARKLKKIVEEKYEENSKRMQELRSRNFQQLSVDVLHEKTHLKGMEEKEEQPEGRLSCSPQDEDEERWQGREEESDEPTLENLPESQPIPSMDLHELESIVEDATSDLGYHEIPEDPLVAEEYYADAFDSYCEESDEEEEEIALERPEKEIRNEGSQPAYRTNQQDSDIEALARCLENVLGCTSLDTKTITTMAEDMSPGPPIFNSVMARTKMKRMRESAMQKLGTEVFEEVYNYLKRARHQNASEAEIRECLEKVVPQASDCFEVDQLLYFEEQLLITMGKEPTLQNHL

Structure (SMILES) | assay | conditions | measurement | value
CCC(=O)N[C@H]1CC[C@@H](C(=O)N(C)c2ccc(-c3nc4ccccc4o3)cc2)C1 | cell-free assay, competition with immobilised ligand | 1 µM | remaining binding | 86%
CCN(CC)CCNC(=O)c1c(C)[nH]c(/C=C2\C(=O)Nc3ccc(F)cc32)c1C | enzyme activity, inhibitor | 10 µM | inhibition | 46%
Clc1ccc(Nc2nnc(Cc3ccncc3)c3ccccc23)cc1 | cell-free assay | 0.5 µM | remaining signal | 87%
Cc1ccc(Nc2nccc(N(C)c3ccc4c(C)n(C)nc4c3)n2)cc1S(N)(=O)=O | enzyme activity, inhibitor | 0.3 µM | inhibition | -9%
C[C@H](c1cccc(C#N)c1)n1cc(Cl)cc(C(N)=O)c1=N | cell-free assay, competition with immobilised ligand | 1 µM | remaining binding | 100%
O=C1Nc2ccc(Cl)cc2C1=Cc1cc(Cl)c(O)c(Cl)c1 | cell-free assay | 0.5 µM | remaining signal | 104%
Cc1ccc(C(=O)Nc2ccc(CN3CCN(C)CC3)c(C(F)(F)F)c2)cc1C#Cc1cnc2cccnn12 | enzyme activity, inhibitor | 23.5 nM | remaining activity | 83%
CN1CCN(c2cnc3c(C4CCN(C(=O)c5ccc(OC(F)(F)F)cc5N)CC4)ncnc3c2)CC1 | cell-free assay, competition with immobilised ligand | 1 µM | remaining binding | 100%
Cc1cnc(NC2CCOCC2)nc1-n1cnc(C(=O)NC(CN)c2cc(F)cc(Cl)c2)c1 (centres unmarked) | enzyme activity, inhibitor, radiometric | 1 µM | remaining activity | 81%
CNC(=O)c1cc(Oc2ccc(NC(=O)Nc3ccc(Cl)c(C(F)(F)F)c3)cc2)ccn1 | enzyme activity, inhibitor | 10 µM | inhibition | 28%
CN([C@@H]1CCc2c(CC(=O)O)c3ccccc3n2C1)S(=O)(=O)c1ccc(F)cc1 | cell-free assay, competition with immobilised ligand | 1 µM | remaining binding | 100%
COc1cc2ncnc(Nc3ccc(F)c(Cl)c3)c2cc1OCCCN1CCOCC1 | cell-free assay | 0.5 µM | remaining signal | 109%
CC1=C(C#N)C(c2ccc3c(c2)c(NC(=O)c2ccccc2C)nn3C)C(C#N)=C(C)N1 | cell-free assay, competition with immobilised ligand | 1 µM | remaining binding | 96%
Nc1ncnc2occ(-c3ccc(NC(=O)Nc4cc(C(F)(F)F)ccc4F)cc3)c12 | cell-free assay, inhibitor | 20 µM | remaining signal | 9.3%
CC(C)(O)[C@H]1CC[C@H](Nc2ccc3ncc(-c4cccc(C(F)(F)F)c4)n3n2)CC1 | enzyme activity, inhibitor | 1 µM | remaining activity | 120%
O=C(Nc1cnn(-c2csc(C(=O)NC3COC3)c2)c1)Nc1c(F)cccc1Cl | enzyme activity, inhibitor | 5 µM | remaining activity | 89.5%
Oc1cccc(-c2nc(N3CCOCC3)c3oc4ncccc4c3n2)c1 | cell-free assay | 0.5 µM | remaining signal | 109%
CC(=O)N1CCC(c2ccc(C(=O)NC(=N)N)cc2C(F)(F)F)CC1 | cell-free assay, competition with immobilised ligand | 1 µM | remaining binding | 100%
CCN(CC)c1ccc(C2=NNC(=O)CC2C)cc1[N+](=O)[O-] (centres unmarked) | enzyme activity, inhibitor | 10 µM | remaining activity | 114%
CC(C)(C)c1nc2c(s1)c1nc(N)ncc1c1ccc(NS(=O)(=O)c3c(F)cccc3F)c(F)c12 | enzyme activity, inhibitor, radiometric | 1 µM | remaining activity | 60%
